Measurements reported in ChEMBL document CHEMBL4385646, “Structural development of 1H-pyrazolo-[3,4-b]pyridine-4-carboxylic acid derivatives as human peroxisome proliferator-activated receptor alpha (PPARα)-selective agonists” (Bioorg Med Chem Lett, 2019).
Calls of active or inactive are those of the source. The calls are words filed in the database; no cut-off is given here.

Tests used:
[1] = molecular target: T1, Peroxisome proliferator-activated receptor gamma (Homo sapiens) (UniProt P37231); assay: Transactivation of human GAL4-fused PPARgamma expressed in human HepG2 cells at 30 uM after 24 hrs by renilla luciferase reporter gene assay; assay type: cell-based
T1 sequence (whole entry): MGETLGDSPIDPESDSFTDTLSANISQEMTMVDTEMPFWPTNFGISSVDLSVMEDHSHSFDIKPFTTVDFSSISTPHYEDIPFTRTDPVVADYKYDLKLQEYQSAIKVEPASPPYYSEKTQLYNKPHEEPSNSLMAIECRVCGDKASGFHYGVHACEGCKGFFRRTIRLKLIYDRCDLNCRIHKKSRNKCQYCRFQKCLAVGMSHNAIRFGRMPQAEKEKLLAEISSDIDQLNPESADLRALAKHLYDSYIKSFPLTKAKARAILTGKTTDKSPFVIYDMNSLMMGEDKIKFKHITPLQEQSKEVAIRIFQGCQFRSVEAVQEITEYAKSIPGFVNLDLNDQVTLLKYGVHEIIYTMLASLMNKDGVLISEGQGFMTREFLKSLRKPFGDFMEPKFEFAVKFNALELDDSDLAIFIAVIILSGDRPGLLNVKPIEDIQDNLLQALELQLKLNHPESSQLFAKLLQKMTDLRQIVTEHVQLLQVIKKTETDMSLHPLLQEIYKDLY
How it was run: (§1)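 HepG2 cells carried GAL4-fused human PPARγ or PPARδ, or mouse or rat PPARα, plus the 4xUAS-tk-luc reporter. Cells treated across a concentration range for 24 h. Luciferase normalized to Renilla activity and expressed as fold induction over vehicle, set as 1.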

Rattus norvegicus [2] = assay: […] activity in fructose-challenged Sprague-Dawley rat assessed as increase in liver SLC25A20 mRNA expression at 10 mg/kg, po administered once daily via gavage for 2 weeks measured after 5 hrs fasting by SYBR green dye-based RT-PCR analysis; assay type: functional, organism-based
How it was run: (§2)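 Male rats were given 25% fructose in drinking water for 3 weeks. They then received 10 mg/kg/day orally in 0.5% methylcellulose (vehicle control) for 2 more weeks while fructose continued. Liver mRNA was measured by real-time RT-PCR, normalized to β2-microglobulin and set as 1 in the vehicle group. Values are means ± S.D.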

Rattus norvegicus [3] = assay: […] activity in fructose-challenged Sprague-Dawley rat assessed as increase in liver ACOX1 mRNA expression at 10 mg/kg, po administered once daily via gavage for 2 weeks measured after 5 hrs fasting by SYBR green dye-based RT-PCR analysis; assay type: functional, organism-based; how it was run: as §2
[4] = Selectivity ratio of EC50 for rat GAL4-fused PPARalpha expressed in human HepG2 cells to EC50 for human GAL4-fused PPARalpha LBD expressed in human HepG2 cells; assay type: cell-based
[5] = molecular target: Peroxisome proliferator-activated receptor alpha (Homo sapiens) (UniProt Q07869); assay: Displacement of fluormone pan-PPAR green from GST-tagged human PPARalpha ligand binding domain after 3 hrs by TR-FRET assay
[6] = Selectivity ratio of EC50 for mouse GAL4-fused PPARalpha expressed in human HepG2 cells to EC50 for human GAL4-fused PPARalpha LBD expressed in human HepG2 cells; assay type: cell-based
Rattus norvegicus [7] = assay: […] activity in fructose-challenged Sprague-Dawley rat assessed as increase in liver CPT1A mRNA expression at 10 mg/kg, po administered once daily via gavage for 2 weeks measured after 5 hrs fasting by SYBR green dye-based RT-PCR analysis; assay type: functional, organism-based; how it was run: as §2
[8] = molecular target: T2, Peroxisome proliferator-activated receptor alpha (Homo sapiens) (UniProt Q07869); assay: Transactivation of human GAL4-fused PPARalpha LBD expressed in human HepG2 cells at 1 uM after 24 hrs by dual renilla-luciferase reporter gene assay relative to fenofibrate; assay type: cell-based
T2 sequence (whole entry): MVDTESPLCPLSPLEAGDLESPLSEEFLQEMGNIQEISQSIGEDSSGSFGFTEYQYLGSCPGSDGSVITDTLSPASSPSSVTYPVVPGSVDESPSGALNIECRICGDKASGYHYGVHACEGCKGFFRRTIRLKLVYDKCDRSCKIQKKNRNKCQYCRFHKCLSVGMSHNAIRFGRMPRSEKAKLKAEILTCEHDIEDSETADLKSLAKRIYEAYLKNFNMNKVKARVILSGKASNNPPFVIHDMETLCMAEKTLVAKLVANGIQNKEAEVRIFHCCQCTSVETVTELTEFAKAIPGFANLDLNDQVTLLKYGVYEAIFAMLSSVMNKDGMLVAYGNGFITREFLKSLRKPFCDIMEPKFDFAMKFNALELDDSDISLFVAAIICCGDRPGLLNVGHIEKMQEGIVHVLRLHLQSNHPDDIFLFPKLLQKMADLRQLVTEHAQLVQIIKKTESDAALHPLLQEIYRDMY
How it was run: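 HepG2 cells cotransfected with 4xUAS-tk-luc and pBIND-hPPARα. Cells treated 24 h with compound at 1 μM final; fenofibrate 10 μM served as reference and 0.1% DMSO as vehicle. Read-out by reporter gene luciferase assay.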

[9] = molecular target: T2, Peroxisome proliferator-activated receptor alpha (Homo sapiens); assay: Transactivation of human PPARalpha in human FLC4 cells assessed as upregulation of PDK4 mRNA expression after 48 hrs by SYBR green dye-based RT-PCR analysis; assay type: cell-based
How it was run: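 FLC4 cells treated for 48 h with various concentrations. PDK4 mRNA measured by real-time RT-PCR, normalized to β2-microglobulin and set as 1 in vehicle. Values are means ± S.D.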

[10] = molecular target: T2, Peroxisome proliferator-activated receptor alpha (Homo sapiens); assay: Transactivation of human PPARalpha LBD expressed in human HepG2 cells at 10 uM after 24 hrs in presence of PPARalpha antagonist by dual renilla-luciferase reporter gene assay; assay type: cell-based
How it was run: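 Transfected HepG2 cells (4xUAS-tk-luc plus pBIND-hPPARα) were pretreated 1 h with graded GW6471 before agonist was added at 10 μM final. Reporter luciferase was read after treatment. Percent inhibition was calculated relative to activity without GW6471, taken as 100%.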

Rattus norvegicus [11] = assay: […] activity in fructose-challenged Sprague-Dawley rat assessed as increase in liver ACADM mRNA expression at 10 mg/kg, po administered once daily via gavage for 2 weeks measured after 5 hrs fasting by SYBR green dye-based RT-PCR analysis; assay type: functional, organism-based; how it was run: as §2
[12] = molecular target: T3, Peroxisome proliferator-activated receptor delta (Homo sapiens) (UniProt Q03181); assay: Transactivation of human GAL4-fused PPARdelta expressed in human HepG2 cells after 24 hrs by dual renilla-luciferase reporter gene assay; assay type: cell-based; how it was run: as §1
T3 sequence (whole entry): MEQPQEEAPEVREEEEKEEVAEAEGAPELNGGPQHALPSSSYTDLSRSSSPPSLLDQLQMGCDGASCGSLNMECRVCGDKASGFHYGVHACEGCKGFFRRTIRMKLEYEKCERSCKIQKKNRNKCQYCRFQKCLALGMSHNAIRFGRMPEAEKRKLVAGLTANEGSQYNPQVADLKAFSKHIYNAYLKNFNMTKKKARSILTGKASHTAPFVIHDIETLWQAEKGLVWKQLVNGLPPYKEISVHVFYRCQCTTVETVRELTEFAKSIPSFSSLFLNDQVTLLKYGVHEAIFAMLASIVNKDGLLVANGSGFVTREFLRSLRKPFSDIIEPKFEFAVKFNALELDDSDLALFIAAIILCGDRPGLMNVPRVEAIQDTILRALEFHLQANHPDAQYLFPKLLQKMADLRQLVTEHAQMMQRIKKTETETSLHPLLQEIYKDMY

Rattus norvegicus [13] = assay: […] activity in fructose-challenged Sprague-Dawley rat assessed as reduction in serum triglyceride level at 10 mg/kg, po administered once daily via gavage for 2 weeks measured after 5 hrs fasting; assay type: functional, organism-based
How it was run: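 Male rats had 25% fructose in drinking water for 3 weeks, then oral dosing at 10 mg/kg/day for 2 weeks with fructose continued. The vehicle group got 0.5% methylcellulose. Serum triglyceride was measured after the 2-week treatment.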

Rattus norvegicus [14] = assay: […] activity in fructose-challenged Sprague-Dawley rat assessed as reduction in serum triglyceride level at 30 mg/kg, po administered once daily via gavage for 2 weeks measured after 5 hrs fasting; assay type: functional, organism-based
How it was run: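 Male rats had 25% fructose in drinking water for 3 weeks, then oral dosing at 30 mg/kg/day for 2 weeks with fructose continued. The vehicle group got 0.5% methylcellulose. Serum triglyceride was measured after the 2-week treatment.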

Rattus norvegicus [15] = assay: […] activity in fructose-challenged Sprague-Dawley rat assessed as increase in liver CPT1A mRNA expression at 30 mg/kg, po administered once daily via gavage for 2 weeks measured after 5 hrs fasting by SYBR green dye-based RT-PCR analysis; assay type: functional, organism-based
How it was run: as §2, with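 “30” for “10”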

Rattus norvegicus [16] = assay: […] activity in fructose-challenged Sprague-Dawley rat assessed as increase in liver SLC25A20 mRNA expression at 30 mg/kg, po administered once daily via gavage for 2 weeks measured after 5 hrs fasting by SYBR green dye-based RT-PCR analysis; assay type: functional, organism-based
How it was run: as §2, with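 “30” for “10”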

Rattus norvegicus [17] = assay: […] activity in fructose-challenged Sprague-Dawley rat assessed as increase in liver ACOX1 mRNA expression at 30 mg/kg, po administered once daily via gavage for 2 weeks measured after 5 hrs fasting by SYBR green dye-based RT-PCR analysis; assay type: functional, organism-based
How it was run: as §2, with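 “30” for “10”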

Rattus norvegicus [18] = assay: […] activity in fructose-challenged Sprague-Dawley rat assessed as increase in liver ACADM mRNA expression at 30 mg/kg, po administered once daily via gavage for 2 weeks measured after 5 hrs fasting by SYBR green dye-based RT-PCR analysis; assay type: functional, organism-based
How it was run: as §2, with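 “30” for “10”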

[19] = molecular target: T2, Peroxisome proliferator-activated receptor alpha (Homo sapiens); assay: Transactivation of human […] PPARalpha LBD expressed in human HepG2 cells at 1 uM by renilla luciferase reporter gene assay relative to control; assay type: cell-based
[20] = Metabolic stability in rat liver microsomes assessed as parent compound remaining at 0.5 uM after 60 mins in presence of NADPH by LC/MS/MS analysis; assay type: ADME, Microsome; conditions: microsomes, 1 h, 0.5 µM
How it was run: (§3)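 Compound at 0.5 μM incubated with liver microsomes at 37°C for 1 h; result given as percent remaining. Final DMSO 0.2%.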

[21] = Solubility of the compound in pH 7.4 PBS at 100 uM incubated for 10 mins under shaking condition by HPLC analysis; assay type: physicochemical
How it was run: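 Aqueous solubility determined in PBS, pH 7.4; reported in μM.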

[22] = Apparent permeability from apical to basolateral side in human Caco2 cells at 25 uM measured up to 2 hrs by LC/MS/MS analysis; assay type: ADME, cell-based; conditions: Caco-2
How it was run: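 Caco-2 monolayers; permeability measured apical-to-basolateral (A–B) at 25 μM compound, reported as ×10⁻⁶ cm/s.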

[23] = Protein binding in rat plasma at 20 uM after 5 hrs by LC/MS/MS analysis; assay type: ADME, cell-free; conditions: 5 h, 20 µM
How it was run: (§4)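 Compound at 20 μM incubated with plasma at 37°C for 5 h; percent bound to protein determined. Final DMSO 0.2%.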

[24] = Metabolic stability in human liver microsomes assessed as parent compound remaining at 0.5 uM after 60 mins in presence of NADPH by LC/MS/MS analysis; assay type: ADME, Microsome; conditions: microsomes, 1 h, 0.5 µM; how it was run: as §3
[25] = Protein binding in human plasma at 20 uM after 5 hrs by LC/MS/MS analysis; assay type: ADME, cell-free; conditions: 5 h, 20 µM; how it was run: as §4

Cc1cc(C(=O)O)c2c(C(C)C)nn(-c3ccc(Cl)cc3)c2n1
Activity [1]: Active
Activity (Rattus norvegicus [2]): Active
Activity (Rattus norvegicus [3]): Active
Ratio EC50 [4]: 20
inhibition [5]: Dose-dependent effect
Ratio EC50 [6]: 20
Activity (Rattus norvegicus [7]): Active
activation relative to fenofibrate [8]: 187
Activity [9]: Dose-dependent effect
Activity [10]: inactive
Activity (Rattus norvegicus [11]): Active
Activity [12]: inactive
Activity (Rattus norvegicus [13]): Active

Cc1cc(C(=O)O)c2c(C(C)(C)C)nn(-c3ccc(Cl)cc3)c2n1
inhibition [5]: inactive
activation relative to fenofibrate [8]: 2.26

CC(C)OC(=O)C(C)(C)Oc1ccc(C(=O)c2ccc(Cl)cc2)cc1
Activity (Rattus norvegicus [14]): Active
Activity (Rattus norvegicus [15]): Active
Activity (Rattus norvegicus [16]): Active
Activity (Rattus norvegicus [17]): Active
Activity (Rattus norvegicus [18]): Active

CC(C)c1nn(-c2ccc(F)cc2)c2nc(C3CC3)cc(C(=O)O)c12
fold change (FC) [19]: 151

Cc1cc(C(=O)[O-])c2c(C(C)C)nn(-c3ccc(Cl)cc3)c2n1.[Na+]
Stability [20]: 92%
solubility at 10 min, 100 µM [21]: > 95 µM
Papp A→B at 2 h, 25 µM [22]: 22.5 ×10⁻⁶ cm/s
PPB [23]: 98.9%
Stability [24]: 91%
PPB [25]: 99.7%
